# Assay outcomes as filed in PubChem BioAssay.
# Shown are actives, neighbours in structure and some others; about 5.3% of the full set was active somewhere.
# Beta apoptosis = beta cell apoptosis inhibition | 300,000 tested, 0.8% active | AID 435005 | INS-1E cytokine-induced death, ATP luminescence, 48 h; percent of positive-control rescue, neutral wells zero | protection from apoptosis, % (no concentration beside the values);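 active = Every replicate reaches about 75%, or at least half do and their mean reaches it too, limit read from the data; inconclusive = At least half of replicates reach the limit but their mean does not; inactive = Under half of replicates reach the limit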;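 note: 0% = cytokine-treated negative control wells and 100% = positive control rescue; higher means more ATP so stronger rescue from cytokine killing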
# NLRP3 yeast inh = inhibitors of NALP3 inflammasome in yeast. Yeast reconstituted NLRP3/ASC/caspase-1, beta-gal luminescence, 24 h. inhibition, % at 10 µM. 330,000 tested, 0.39% active;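 active = inhibition of 50% or more; inactive = inhibition below 50%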;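 note: plate controls were induced DMSO wells for no effect and uninduced yeast grown without galactose for full effect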
# Mdm2-MdmX inh = disrupts the human Mdm2-MdmX interaction | O15151+Q00987 | SaOS-2 split-luciferase Mdm2/MdmX complementation, luminescence | inhibition, % at 8 µM | 330,000 tested, 3% active | AID 485346;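 active = inhibition of at least 50% at 8 µM in the primary screen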
# Target sequence (O15151 whole entry, looked up): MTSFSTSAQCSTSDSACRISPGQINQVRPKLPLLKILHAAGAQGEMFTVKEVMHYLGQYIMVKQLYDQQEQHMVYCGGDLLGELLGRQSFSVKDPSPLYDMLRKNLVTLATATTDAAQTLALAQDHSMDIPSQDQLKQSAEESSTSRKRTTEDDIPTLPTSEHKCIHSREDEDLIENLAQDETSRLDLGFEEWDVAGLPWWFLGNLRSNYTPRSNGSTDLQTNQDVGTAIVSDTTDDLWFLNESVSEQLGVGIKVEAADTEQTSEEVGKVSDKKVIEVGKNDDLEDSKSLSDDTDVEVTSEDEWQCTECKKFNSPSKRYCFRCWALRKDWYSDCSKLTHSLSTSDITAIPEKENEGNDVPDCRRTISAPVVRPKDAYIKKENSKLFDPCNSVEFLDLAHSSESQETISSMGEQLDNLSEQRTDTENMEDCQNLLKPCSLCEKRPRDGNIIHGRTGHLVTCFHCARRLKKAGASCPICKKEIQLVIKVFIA
# Target sequence (Q00987 whole entry, looked up): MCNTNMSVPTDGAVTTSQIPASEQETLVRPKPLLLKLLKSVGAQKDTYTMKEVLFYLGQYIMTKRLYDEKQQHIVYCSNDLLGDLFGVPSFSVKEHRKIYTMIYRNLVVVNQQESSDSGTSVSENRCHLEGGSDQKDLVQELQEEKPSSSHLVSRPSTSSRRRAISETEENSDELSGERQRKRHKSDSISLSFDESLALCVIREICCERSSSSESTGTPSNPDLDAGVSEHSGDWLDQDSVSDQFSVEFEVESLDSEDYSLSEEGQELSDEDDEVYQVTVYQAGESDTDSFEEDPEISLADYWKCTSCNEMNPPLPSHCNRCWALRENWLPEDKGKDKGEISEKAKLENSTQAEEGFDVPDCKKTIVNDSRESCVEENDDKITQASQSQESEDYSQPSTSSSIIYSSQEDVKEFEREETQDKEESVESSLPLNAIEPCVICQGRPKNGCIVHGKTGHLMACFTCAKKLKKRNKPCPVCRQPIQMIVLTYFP
# T cruzi inh = blocks replication of Trypanosoma cruzi. T. cruzi beta-gal in NIH3T3, luminescence, 90 h. inhibition, % (concentration not given with the values). 300,000 tested, 1.4% active. AID 1885;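 active = mean inhibition across valid replicates above about 55%, limit read from the data; inconclusive = mean below that limit but half or more replicates reach it; inactive = mean below it, under half of replicates reach it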;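 note: signal also drops with host cell toxicity which is not excluded here; 0% = plate median of DMSO wells and 100% = zero luminescence signal; higher percent means less beta-gal luminescence so fewer parasites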
#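 Test system: β-gal T. cruzi (Tulahuen C4) inside NIH/3T3 cells / Quantity: 5,000 cells/well / Measured by: luminescence from GalScreen with 0.05% NP40, read after 60 min / Medium: DMEM plus 2% FBS / Measure: parasite load inhibition, % / Reagent: Tulahuen C4 trypomastigotes, 5000/well / Schedule: co-culture of at least 90 h after 3 h attachment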
# CSC inhib = blocks cancer stem cells. cancer stem cell-like cells viability, luminescence. inhibition, % at 7.5 µM. 300,000 tested, 1.1% active. AID 2717; in the data active = inhibition above about 75%; inconclusive = no clear call, values can overlap the other calls; tested in HMLE shEcad cells
# Calb FLC = affects C. albicans growth with fluconazole; AID 1979; 300,000 tested, 0.57% active; growth inhibition, % (concentration not given with the values); C. albicans CaCi-2 (fluconazole-resistant clinical isolate) + fluconazole, Alamar Blue growth, 48 h;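 active = growth inhibition above about 58% in most replicates, limit read from the data, passing the limit was not always enough; inconclusive = exactly half the replicates above a set limit; inactive = most replicates below a set limit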;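 note: all wells also contain fluconazole at 8 µg/ml as a sub-toxic cotreatment; 0% = median of DMSO wells and 100% = median of geldanamycin control wells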
# NALP3 confirm = NALP3 inhibition confirmation in yeast. shares compounds with NLRP3 yeast inh. yeast expressing human NALP3, luminescence. inhibition, % at 10 µM. 1,300 tested, 81% active. AID 435006; in the data active = inhibition above about 48%
# Casp1-ASC yeast = active in yeast caspase-1-ASC counter-screen for NALP3 inhibitors; shares compounds with NLRP3 yeast inh; yeast expressing Caspase-1-ASC, luminescence counter screen; inhibition, % at 10 µM; 1,000 tested, 66% active; AID 488784
# NALP3 retest = yeast NALP3 inhibition, confirmed on retest; 1,000 tested, 53% active; yeast expressing human NALP3, luminescence read-out; shares compounds with NLRP3 yeast inh; inhibition, % at 10 µM
# Mdm2 MdmX conf = human Mdm2/MdmX binding inhibition, confirmed; shares compounds with Mdm2-MdmX inh; luminescent assay; inhibition, % at 8 µM; 10,000 tested, 55% active; AID 489028; in the data active = inhibition above about 40%
# Full FLuc ctr = full-length luciferase inhibition in Mdm2/MdmX counter-screen; shares compounds with Mdm2-MdmX inh; SaOS-2 full-length luciferase counterscreen, luminescence; inhibition, % at 8 µM; 6,200 tested, 77% active; AID 504607;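 active = mean inhibition at 8 µM reaching about 37%, which flags the compound as non-specific, limit read from the data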;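 note: p53-null SaOS-2 cells with luciferase driven by a doxycycline-inducible promoter; compound on cells about two nights before reading with doxycycline added after day one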
# The depositor's hits bear a star; ? = inconclusive; . = no result shown. Cut-off read from the data, not from the text of the source, unless noted: active = inhibition above about 50%; inactive = the rest.
SMILES,Beta apoptosis,NLRP3 yeast inh,Mdm2-MdmX inh,T cruzi inh,CSC inhib,Calb FLC,NALP3 confirm,Casp1-ASC yeast,NALP3 retest,Mdm2 MdmX conf,Full FLuc ctr
O=C(c1cccs1)N1CCN=C1SCc1cccnc1,.,5,14,11,-9,1,.,.,.,.,.
O=[N+]([O-])c1ccccc1S(=O)(=O)N1CCN(c2ccccn2)CC1,-7,27,5,-24,-13,5,.,.,.,.,.
CCOC(=O)c1c(NC(=O)CSc2n[nH]c(N)n2)sc(CC)c1C,1,6,2,26,5,10,.,.,.,.,.
S=C1SCN(Cc2cccnc2)CN1Cc1cccnc1,.,57*,79*,-6,55,-6,58*,44,37,77*,56*
COc1cc(C(=O)ON=C2C3CC4CC(C3)CC2C4)cc(OC)c1OC,8,59*,95*,4,-2,-17,92*,40,26,27,.
O=C(c1nnsc1S(=O)(=O)c1ccc(Cl)cc1)N1CCOCC1,.,57*,95*,18,.,5,52*,54*,50*,68*,19
NC(=O)CC(NC(=O)Cc1ccc(Br)cc1)c1ccc(N2CCC(Cc3ccccc3)CC2)c([N+](=O)[O-])c1 (stereo not given),70,51*,71*,-22,?,-10,80*,18,4,55*,48*
CCCCC(CC)CN=C(N)NC(N)=NCCCCCCN=C(N)NC(N)=NCC(CC)CCCC (stereo not given),114*,97*,99*,.,103*,.,95*,86*,94*,86*,15
O=C(Nc1cc([N+](=O)[O-])ccc1O)NC1CCS(=O)(=O)C1 (stereo not given),-2,20,7,.,.,.,.,.,.,.,.
N#C/C(=N\Nc1ccc(Cl)cc1)C(=O)c1ccsc1,64,55*,69*,-33,61,-5,35,.,.,39,74*
CNC(=O)c1nnsc1S(=O)(=O)c1ccc(Cl)cc1,.,59*,96*,60*,.,-7,67*,65*,47,100*,51*
CCn1c(SCC(=O)c2ccc(C)cc2)nnc1-c1ccoc1C,-3,14,-30,-12,6,-1,.,.,.,.,.
NC(=S)N/N=C/c1ccccc1OCc1cccc(Cl)c1,25,56*,52*,62*,-1,10,67*,58*,40,24,.
Cc1cc(C)nc(NC(=O)Nc2ccc(F)cc2F)n1,4,28,-6,9,-8,21,.,.,.,.,.
O=C(Nc1ccncc1)Nc1ccc(Cl)cc1,6,15,5,45,-1,3,.,.,.,.,.
Cn1c(-c2ccccc2)cc2c3no[n+]([O-])c3ccc21,106*,53*,58*,73*,108*,6,61*,63*,59*,73*,53*
Cc1cc2ccccn2c1C(=O)c1ccccc1Br,-6,57*,24,2,.,3,55*,50*,45,.,.
CN(C)c1ccc(-n2cccc2/C=C/[N+](=O)[O-])cc1,21,61*,65*,16,87*,-34,65*,.,.,34,.
Clc1ccc(-n2nnnc2Sc2ncnc3sccc23)cc1,-16,64*,90*,-13,-15,26,74*,94*,76*,74*,43*
CS(=O)(=O)Nc1ccccc1C(=O)Nc1ccccc1Cl,3,12,9,2,2,2,.,.,.,.,.
Cc1ccc(SCC(=O)NNC(=O)CCS(=O)(=O)c2ccc(C)cc2)cc1,-2,15,20,.,-5,.,.,.,.,.,.
COC(=O)c1ccccc1NC(=S)N1CCN(c2ccc(OC)cc2)CC1,-6,-63,-3,-4,0,-4,.,.,.,.,.
CC(C)c1ccc(NC(=S)N2CCCC2)cc1,-1,20,-19,-27,-9,-3,.,.,.,.,.
Cc1ccc(O)c(N=Nc2nccs2)c1,89*,90*,75*,.,1,.,91*,99*,96*,64*,23
COc1ccc(CN2CCNC(=O)C2CC(=O)NCCc2c[nH]c3ccccc23)c(OC)c1 (stereo not given),-1,24,-1,-11,-11,13,.,.,.,.,.
SMILES,Beta apoptosis,NLRP3 yeast inh,Mdm2-MdmX inh,T cruzi inh,CSC inhib,Calb FLC,NALP3 confirm,Casp1-ASC yeast,NALP3 retest,Mdm2 MdmX conf,Full FLuc ctr
O=C(CSc1ccc2c(c1)OCCO2)Nc1cccnc1Cl,-4,18,14,-5,-11,-3,.,.,.,.,.
O=C(c1ccco1)N1CCN(C(=O)c2cc(-c3ccccn3)nc3ccccc23)CC1,-5,1,32,-3,-13,-1,.,.,.,.,.
O=C(Nc1ccc(Cl)cc1)c1cc2c(cc1O)[nH]c1ccccc12,39,53*,97*,-14,116*,-3,77*,72*,91*,93*,58*
O=C(Nc1cccnc1)c1ccc(Cl)c(S(=O)(=O)N2CCCC2)c1,-3,7,-5,0,-14,-7,.,.,.,.,.
N/C(=N\N=C/c1ccc(F)cc1)N/N=C\c1ccc(F)cc1,8,64*,60*,15,77*,-7,76*,70*,65*,4,.
O=C(CCN1C(=O)C2CC=CCC2C1=O)Nc1ccccc1Cl (stereo not given),-4,-5,17,-5,-17,-5,.,.,.,.,.
Cn1ncc2c(O/N=C(\N)c3ccc(C(C)(C)C)cc3)ncnc21,110*,54*,99*,64*,108*,-2,78*,82*,67*,100*,52*
Cc1cc([N+](=O)[O-])cc(/C=N\NC(=O)C2COc3ccccc3O2)c1O (stereo not given),8,51*,52*,-1,10,-45,70*,78*,69*,40*,28
CCOC(=O)c1sc(-c2ccc(Cl)cc2Cl)nc1O,-4,-21,8,-1,-3,10,.,.,.,.,.
N#Cc1nc(COc2cccc(Cl)c2)oc1N1CCCC1,-7,51*,20,12,-3,0,65*,55*,44,.,.
CCCN(CCC)c1nc(-c2ccccn2)nc2ccccc12,135*,50*,83*,58*,34,-4,76*,.,.,85*,25
